# From PubChem
# This excerpt belongs to a sample that is enriched for hits.
# PfGluPho inh: PfG6PD enzyme inhibitors, primary screen, biochemical, fluorescence intensity, uHTS. glucose-6-phosphate dehydrogenase-6-phosphogluconolactonase (Plasmodium falciparum 3D7). PfGluPho enzyme, NADPH resazurin-diaphorase fluorescence. inhibition, % at 20 µM. 0.78% of 350,000 active. AID 504690, 2011;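 active means inhibition reaching at least a set limit at 20 µM in the primary screen, cut at about 59% in these data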;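 further: 0% = DMSO wells with substrate and 100% = DMSO wells lacking glucose-6-phosphate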
# Lmaj promast: Leishmania major promastigote growth inhibition, primary screen; 9% of 200,000 active; inhibition, % at 10 µM; Leishmania major promastigotes, resazurin fluorescence viability;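 further: promastigotes grown with compound for 44 hours at 28 °C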
# DTT redox prof: compounds producing H2O2 with reducing agent – biochemical, NIH compound library profiling, artefact control for MLSCN library redox annotation, primary screen; AID 878, 2007; 0.03% of 200,000 active; DTT-dependent redox cycling H2O2, phenol red/HRP absorbance; 100% = 100 µM peroxide control, 0% = buffer; activation, % at 10 µM;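 active means activation of at least 50% relative to the plate's high and low controls in the primary single-dose screen; inactive means activation below 50%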;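 further: compound incubated with DTT at 0.8 mM final as the reducing agent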
# Diaph inh CS: diaphorase inhibitors and chemical oxidizers, primary screen, counter-screen for diaphorase-coupled primary assays, biochemical, uHTS, resorufin fluorescence; diaphorase resazurin-to-resorufin fluorescence, NADH, 16 min; bacterial (C. kluyveri) enzyme, not human; inhibition, % at 20 µM; 0.69% of 190,000 active;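 active means primary screen inhibition at 20 µM above a set limit, cut at about 50% in these data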;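 further: plate controls were DMSO with full reaction for no effect and wells lacking NADH for full effect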
#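 Assay system: diaphorase enzyme from Clostridium kluyveri; Input: enzyme working solution with 0.14 U/mL diaphorase; Timing: 16 min at room temperature; Technique: resorufin fluorescence, excitation 544 nm, emission 590 nm; Benchmarks: positive control minus NADH, DMSO neutral control.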
# Diaphorase act: compounds boosting diaphorase resazurin reduction – biochemical, uHTS, resorufin fluorescence, counter-screen for diaphorase-coupled primary assays, primary screen. Diaphorase/resazurin coupled assay, 16 min; hits give high values; 1 = vehicle wells, 0 = NADH-free wells. activation factor at 20 µM. 0.005% of 190,000 active. AID 1229, 2008;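 active means diaphorase activity raised at least twofold by the compound at 20 µM; inactive means activation factor below 2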
#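 Measured by – red resorufin fluorescence at 544/590 nm excitation/emission · Test system – Clostridium kluyveri diaphorase, purified enzyme · Incubation – reaction time 16 min, room temperature · Buffer or medium – 50 mM HEPES pH 7.4 with 4.542 mM MgCl2, 0.005% Tween 20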
# G6PDH CS: L. mesenteroides G6PDH inhibitors, counter-screen for G6PDH-coupled screening assays, biochemical, Leuconostoc mesenteroides enzyme. glucose-6-phosphate dehydrogenase [Leuconostoc mesenteroides]. Purified L. mesenteroides G6PDH, diaphorase/resazurin coupled fluorescence, 45 min. inhibition, % at 5 µM. 0.12% of 200,000 active
# An asterisk follows results filed as active; . = not tested or not shown. Unless noted, no stated cut-off is given here; in the data, active means inhibition above about 50%; inactive means the rest.
SMILES,PfGluPho inh,Lmaj promast,DTT redox prof,Diaph inh CS,Diaphorase act,G6PDH CS
Cc1ccc(C(c2nnnn2CC2CCCO2)N2CCN(c3cccc(C)c3C)CC2)cc1 (stereo not drawn),18,59*,1,12,0.9,1
COc1ccc(N2CCN(S(=O)(=O)c3c(C(=O)N4CCOCC4)c(C)n(C)c3C)CC2)cc1,12,.,.,.,.,.
CC(C)CCNc1nnnc2c1sc1nc(N3CCOCC3)c3c(c12)CC(C)(C)SC3,-1,57*,-1,28,0.7,-1
COc1ccc(O)c(CN2CCC(n3nccc3NC(=O)c3ccccc3Cl)CC2)c1,25,.,.,.,.,.
COCCNC(=O)CN(C(=O)CCC(=O)Nc1ccccn1)c1ccccc1OC,3,.,.,.,.,.
CNC(=O)CSc1nnc(-c2ccncc2)n1Cc1ccccc1,-5,2,0,5,0.9,10
O=C(NCC1COc2ccccc2O1)c1ccc(NC(=O)c2ccco2)cc1 (stereo not drawn),9,55*,0,11,0.9,12
COc1cccc(CNc2ccc(N3CCC(C)CC3)cc2)c1OC,48,48,2,63*,0.4,3
Cc1ccccc1S(=O)(=O)c1c(C)cc(C)n(C(C)C)c1=O,-5,89*,-4,16,0.8,2
O=C(COC(=O)c1cc(=O)[nH]c2ccccc12)NCc1ccccc1Cl,0,.,.,.,.,.
O=C(CC(SCCO)c1ccc2c(c1)OCO2)c1cccs1 (stereo not drawn),28,73*,2,14,0.9,12
CCOC(=O)C1CCC(CN(Cc2ccccc2C)S(=O)(=O)c2ccc([N+](=O)[O-])cc2)CC1 (stereo not drawn),5,86*,1,20,0.8,6
CCOC(=O)[C@@H]1[C@H]2COc3ccccc3[C@@H]2N2C(=O)N(c3cccc(Cl)c3)C(=O)[C@@]12C,13,.,.,.,.,.
CC1CCCCN1c1ncnc2ccccc12 (stereo not drawn),-16,10,0,13,0.9,5
CSc1nc2ccsc2c(=O)n1-c1ccccc1,-2,1,-1,8,0.9,3
COc1ccc(NC(=S)N(Cc2ccc(C)cc2)Cc2ccccn2)cc1,0,95*,-1,6,0.9,0
O=C(NC(Cc1ccccc1)C(=O)O)c1ccc(S(=O)(=O)N2CCCC2)cc1 (stereo not drawn),-9,72*,-1,-9,1.1,11
Cc1cc(N/N=C/c2ccc(N(C)C)cc2)nc(NCc2ccccc2)n1,14,.,.,.,.,.
COc1cccc2[nH]c3c(N4CCC(C(N)=O)CC4)ncnc3c12,-1,20,0,13,0.9,3
O=C(Cn1nnc(-c2ccccc2)n1)N/N=C/c1ccco1,-22,-8,-1,14,0.9,7
S=c1[nH]c(-c2ccccc2)cn1/N=C/c1ccccc1Br,35,22,0,46,0.5,-6
COc1ccc(-n2c(C)cc(C(=O)CN3CCC(C)CC3)c2C)cc1,15,92*,0,14,0.9,6
CCCCNC(=O)CCn1nc(-c2ccc(C)cc2)c2ccccc2c1=O,2,.,.,.,.,.
O=C(NCCC1CCCCN1S(=O)(=O)c1cccs1)C(=O)NCc1ccccc1 (stereo not drawn),8,.,.,.,.,.
O=C(O)Cc1ccc(C(=O)c2ccc(Cl)cc2Cl)s1,-1,-10,-2,83*,0.2,13
SMILES,PfGluPho inh,Lmaj promast,DTT redox prof,Diaph inh CS,Diaphorase act,G6PDH CS
CCNC(=S)/N=C(\N)Nc1nc(C)c2cc(C)ccc2n1,2,81*,-2,31,0.7,-3
Cc1ccc(N2C(=O)c3cccc4c(Oc5ccccc5[N+](=O)[O-])ccc(c34)C2=O)c(C)c1,4,97*,1,26,0.7,4
Cc1nn(C2CCS(=O)(=O)C2)c(C)c1CN(C)C(=O)c1ccccc1 (stereo not drawn),0,.,.,.,.,.
COc1cccc(OCCCn2cc(/C=C3/C(=N)N4C=C(C)SC4=NC3=O)c3ccccc32)c1,-2,95*,0,12,0.9,21
Cc1n[nH]c(=S)n1/N=C/c1ccc(-c2ccccc2[N+](=O)[O-])o1,17,-6,0,50,0.5,7
Cc1ccc(S(=O)(=O)N2CCN(C(=O)COC(=O)c3oc4ccccc4c3C)CC2)cc1,-2,.,.,.,.,.
CCOc1ccc(/C(O)=C2/C(=O)C(=O)N(CC3CCCO3)C2c2cccs2)cc1 (stereo not drawn),-23,-8,0,15,0.9,0
O=S(=O)(c1ccc2nc(-c3ccccc3)[nH]c2c1)N1CCN(c2cccc(Cl)c2)CC1,4,4,0,10,0.9,6
O=C(CSc1ccccc1)Nc1ccc(N2CCN(c3ccccc3)CC2)c(F)c1,-7,-4,-5,14,0.9,0
CC1(CC(=O)Nc2ccccc2)NC(=S)N(c2ccccc2)N1 (stereo not drawn),38,-5,0,14,0.9,-2
CCOC(=O)C(Cc1ccc(O)cc1)NC(=O)CNC(=O)C(CC(C)C)NC(=O)OC(C)(C)C (stereo not drawn),17,57*,0,2,1,6
COc1cc(NC(=O)c2ccc(C)cc2)c(OC)cc1NC(=O)CN1CCCCC1,12,62*,2,20,0.8,-4
COc1ccc(-n2c3c(cc(C(=O)NNc4ccccc4)c2=O)C(=O)CC(C)(C)C3)cc1,18,60*,0,13,0.9,7
COC(=O)c1ccc(C)c(NS(=O)(=O)c2ccc(OC)c(OC)c2)c1,-13,100*,-4,18,0.8,5
O=C(Cc1cccs1)N/N=C\c1ccc([N+](=O)[O-])s1,27,100*,-1,-9,1.1,3
C/C(=N\NC(=O)c1nn(C)cc1Br)c1cccc(NC(=O)C2CCCC2)c1,-2,1,-5,-20,1.2,7
CC(C)CCN1CCN(Cc2cnc(-c3ccccc3)s2)CC1CCO (stereo not drawn),-7,88*,-1,-2,1,16
O=c1[nH]nc(CNc2ccc(C(F)(F)F)cc2)c2ccccc12,30,5,-2,10,0.9,8
Cc1nnc(SCc2cc(=O)[nH]c(N3CCCCC3)n2)s1,-8,-3,1,.,.,.
CC(=O)Nc1ccc(S(=O)(=O)N2CCSC2c2ccccc2)cc1 (stereo not drawn),2,14,1,5,0.9,1
O=C(CSCc1ccccc1)Nc1ccc(S(=O)(=O)N2CCOCC2)cc1,-14,0,2,15,0.8,6
O=C(CNS(=O)(=O)c1ccc(Br)s1)NCC1COc2ccccc2O1 (stereo not drawn),-8,59*,-2,10,0.9,5
